Reference: ChEMBL document CHEMBL1122917, “Vinblastin-23-oyl amino acid derivatives: chemistry, physicochemical data, toxicity, and antitumor activities against P388 and L1210 leukemias” (J Med Chem, 1985)

Experiments:
[1] = test system: Mus musculus; test: Percent increase in life span at dose 1 mg/kg/day in 10 mice implanted with P388 leukemia cell line; assay type: functional
[2] = test system: Mus musculus; test: Number of survivors on 60th day at dose 2 mg/kg/day in 10 mice implanted with P388 leukemia cell line; 0/10; assay type: functional
[3] = test system: Mus musculus; test: Number of survivors on 60th day at dose 0.5 mg/kg/day in 10 mice implanted with P388 leukemia cell line; 0/10; assay type: functional
[4] = test system: Mus musculus; test: Number of survivors on 30th day at dose 2 mg/kg/day in 10 mice implanted with P388 leukemia cell line; 0/10; assay type: functional
[5] = test system: Mus musculus; test: Percent increase in life span of DBA2 mice after inoculation with L1210 leukemia intravenously at a dose of 2.5 mg/kg per day; assay type: functional; conditions: route intravenous
Outline: (§1)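 Female DBA2 mice inoculated iv on day 0 with 10^4 L1210 cells; drugs given iv as sulfate salts in physiological saline, mostly once on day 1. %ILS from all deaths and survivors as (T/C × 100) − 100; survivors scored on days 30 and 60.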

[6] = test system: Mus musculus; test: Number of survivors of DBA2 mice on 60th day after inoculation with L1210 leukemia cell line intravenously at a dose of 3.5 mg/kg/day; 0/10; assay type: functional; conditions: route intravenous
[7] = test system: Mus musculus; test: Number of survivors of DBA2 mice on 60th day after inoculation with L1210 leukemia cell line intravenously at a dose of 1 mg/kg/day; 0/10; assay type: functional; conditions: route intravenous
[8] = test system: Mus musculus; test: Number of survivors on 30th day at dose 0.5 mg/kg/day in 10 mice implanted with P388 leukemia cell line; 0/10; assay type: functional
[9] = test system: Mus musculus; test: Number of survivors of DBA2 mice on 60th day after inoculation with L1210 leukemia cell line intravenously at a dose of 2.5 mg/kg/day; 0/10; assay type: functional; conditions: route intravenous
[10] = test system: Mus musculus; test: Percent increase in life span of BDF1 mice after inoculation with P388 leukemia intraperitoneally at a dose of 1 mg/kg per day; conditions: P388, ip
[11] = test system: Mus musculus; test: Number of survivors on 60th day at dose 4 mg/kg/day in 10 mice implanted with P388 leukemia cell line; 0/10; assay type: functional
[12] = test system: Mus musculus; test: Number of survivors on 60th day at dose 8 mg/kg/day in 9 mice implanted with P388 leukemia cell line; 0/9; assay type: functional
[13] = test system: Mus musculus; test: Percent increase in life span of DBA2 mice after inoculation with L1210 leukemia intravenously at a dose of 6 mg/kg per day; assay type: functional; conditions: route intravenous; outline: as §1
[14] = test system: Mus musculus; test: Number of survivors of DBA2 mice on 30th day after inoculation with L1210 leukemia cell line intravenously at a dose of 9 mg/kg/day; 0/10; assay type: functional; conditions: route intravenous
[15] = test system: Mus musculus; test: Number of survivors of DBA2 mice on 60th day after inoculation with L1210 leukemia cell line intravenously at a dose of 9 mg/kg/day; 0/10; assay type: functional; conditions: route intravenous
Outline: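 Female DBA₂ mice received 10⁴ L1210 cells iv on day 0. Compounds were given iv as sulfate salts in physiological saline, as a single dose on day 1 (mg/kg per day). Groups were 10 mice. Survivors were counted on day 60. Cells were maintained by ip passage in DBA₂ mice.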

[16] = test system: Mus musculus; test: Number of survivors on 60th day at dose 4 mg/kg/day in 10 mice implanted with P388 leukemia cell line for 1st scheduled day; 0/10; assay type: functional
[17] = test system: Mus musculus; test: Percent increase in life span at dose 4 mg/kg/day in 10 mice implanted with P388 leukemia cell line for 1st scheduled day; assay type: functional
Outline: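 Female DBA2 mice inoculated iv on day 0 with 10^5 P388 cells; iv dosing of sulfate salts in physiological saline on day 1 only or on days 1, 8 and 15. %ILS from all deaths and survivors as (T/C × 100) − 100, maximal MST 60 days; survivors scored on day 60.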

[18] = test system: Mus musculus; test: Percent increase in life span of DBA2 mice after inoculation with L1210 leukemia intravenously at a dose of 9 mg/kg per day; assay type: functional; conditions: route intravenous; outline: as §1
[19] = Acute iv toxicity against CD1 strain of 40 mice after 4 doses of injection; assay type: organism-based; conditions: CD1, mouse, in vivo
Outline: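 Acute toxicity in Swiss, CD1 or NMRI mice. Drugs given iv as sulfate salts. LD50 taken at day 14 from several dose levels, with 40–[…] mice per drug and strain.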

[20] = test system: Mus musculus; test: Percent increase in life span of BDF1 mice after inoculation with P388 leukemia intraperitoneally at a dose of 6 mg/kg per day; conditions: P388, ip
[21] = test system: Mus musculus; test: Number of survivors on 30th day at dose 3 mg/kg/day in 10 mice implanted with P388 leukemia cell line; 0 /10; assay type: functional
[22] = test system: Mus musculus; test: Percent increase in life span at dose 3 mg/kg/day in 10 mice implanted with P388 leukemia cell line; assay type: functional
Outline: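 Female DBA2 mice inoculated iv on day 0 with 10^4 P388 cells; single iv treatment on day 1 with drug as sulfate salt in physiological saline. Survival followed; %ILS from all deaths and survivors as (T/C × 100) − 100, maximal MST 30 days; survivors counted on days 30 and 60. Most experiments confirmed three times.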

[23] = test system: Mus musculus; test: Number of survivors of DBA2 mice on 60th day after inoculation with L1210 leukemia cell line intraperitoneally at a dose of 6 mg/kg/day; 0/10; assay type: functional; conditions: route intraperitoneal
[24] = test system: Mus musculus; test: Number of survivors of DBA2 mice on 60th day after inoculation with L1210 leukemia cell line intravenously at a dose of 6 mg/kg/day; 0/10; assay type: functional; conditions: route intravenous
[25] = test system: Mus musculus; test: Number of survivors on 60th day at dose 75 mg/kg/day in 7 mice implanted with P388 leukemia cell line for 1,8,15 scheduled days in Exp-1; 6/10; assay type: functional
[26] = test system: Mus musculus; test: Number of survivors on 30th day at dose 55 mg/kg/day in 10 mice implanted with P388 leukemia cell line; 7/10; assay type: functional
[27] = test system: Mus musculus; test: Number of survivors of DBA2 mice on 30th day after inoculation with L1210 leukemia cell line intravenously at a dose of 65 mg/kg/day; 0/10; assay type: functional; conditions: route intravenous
[28] = test system: Mus musculus; test: 7 Percent increase in life span at dose 75 mg/kg/day in 7 mice implanted with P388 leukemia cell line for 1,8,15 schedule day in Exp-1; assay type: functional
[29] = test system: Mus musculus; test: Percent increase in life span at dose 58 mg/kg/day in 10 mice implanted with P388 leukemia cell line; assay type: functional
[30] = test system: Mus musculus; test: Number of survivors on 60th day at dose 5 mg/kg/day in 9 mice implanted with P388 leukemia cell line; 0/10; assay type: functional
[31] = test system: Mus musculus; test: Number of survivors on 30th day at dose 7 mg/kg/day in 10 mice implanted with P388 leukemia cell line; 2/10; assay type: functional
[32] = test system: Mus musculus; test: Number of survivors on 30th day at dose 6 mg/kg/day in 10 mice implanted with P388 leukemia cell line; 1/10; assay type: functional
[33] = test system: Mus musculus; test: Percent increase in life span of DBA2 mice after inoculation with L1210 leukemia intravenously at a dose of 10 mg/kg per day; assay type: functional; conditions: route intravenous
[34] = test system: Mus musculus; test: Number of survivors on 60th day at dose 3 mg/kg/day in 10 mice implanted with P388 leukemia cell line; 0/9; assay type: functional
[35] = test system: Mus musculus; test: Number of survivors on 60th day at dose 2.5 mg/kg/day in 10 mice implanted with P388 leukemia cell line for 1st scheduled day; 0/10; assay type: functional

Structure (SMILES)	Survivors [2]	Survivors [4]	ILS at 2.5 mg/kg/day [5]	Survivors [9]	Survivors [11]	ILS at 6 mg/kg/day [13]	Survivors [14]	Survivors [15]	Survivors [16]	ILS at 4 mg/kg/day [17]	ILS at 9 mg/kg/day [18]	LD50 [19]	ILS at 6 mg/kg/day [20]	ILS at 3 mg/kg/day [22]	Survivors [23]	Survivors [24]	further results
CC[C@]1(O)C[C@H]2CN(CCc3c([nH]c4ccccc34)[C@@](C(=O)OC)(c3cc4c(cc3OC)N(C=O)[C@H]3[C@@](O)(C(=O)OC)[C@H](OC(C)=O)[C@]5(CC)C=CCN6CC[C@]43[C@@H]65)C2)C1 [VINCRISTINE]	0	0	30%	0													ILS at 1 mg/kg/day [1]: 16%; Survivors [3]: 0; Survivors [6]: 0; Survivors [7]: 0; Survivors [8]: 0; ILS at 1 mg/kg/day [10]: 47%
CC[C@]1(O)C[C@@H]2CN(CCc3c([nH]c4ccccc34)[C@@](C(=O)OC)(c3cc4c(cc3OC)N(C)[C@H]3[C@@](O)(C(=O)OC)[C@H](OC(C)=O)[C@]5(CC)C=CCN6CC[C@]43[C@@H]65)C2)C1 [VINBLASTINE]					0	24.7%	0	0	0	52%	-21.6%	28 mg/kg	-61%	30.8%	0	0	Survivors [12]: 0; Survivors [21]: 0
CCOC(=O)[C@H](Cc1c[nH]c2ccccc12)NC(=O)[C@@]1(O)[C@H](O)[C@]2(CC)C=CCN3CC[C@@]4(c5cc([C@@]6(C(=O)OC)C[C@H]7C[N@](CCc8c6[nH]c6ccccc86)C[C@](O)(CC)C7)c(OC)cc5N(C)[C@@]14C)[C@@H]32												110 mg/kg					Survivors [25]: 6; Survivors [26]: 7; Survivors [27]: 0; ILS at 75 mg/kg/day [28]: 108%; ILS at 58 mg/kg/day [29]: 122%
CCOC(=O)[C@@H](NC(=O)[C@@]1(O)[C@H](O)[C@]2(CC)C=CCN3CC[C@@]4(c5cc([C@@]6(C(=O)OC)C[C@H]7C[N@](CCc8c6[nH]c6ccccc86)C[C@](O)(CC)C7)c(OC)cc5N(C)[C@@]14C)[C@@H]32)[C@@H](C)CC						41.3%	0	0			64%					0	Survivors [30]: 0; Survivors [31]: 2; Survivors [32]: 1; ILS at 10 mg/kg/day [33]: 27%
CC[C@]1(O)C[C@@H]2CN(CCc3c([nH]c4ccccc34)[C@@](C(=O)OC)(c3cc4c(cc3OC)N(C)[C@H]3[C@@](O)(C(N)=O)[C@H](O)[C@]5(CC)C=CCN6CC[C@]43[C@@H]65)C2)C1 [VINDESINE]	0	0	13.3%	0	0				0	43%			-47%	23%	0		Survivors [34]: 0; Survivors [35]: 0
